Data: ChEMBL document CHEMBL3351588, “Design, synthesis and biological evaluation of N-alkyl or aryl substituted isoindigo derivatives as potential dual cyclin-dependent kinase 2 (CDK2)/glycogen synthase kinase 3β (GSK-3β) phosphorylation inhibitors” (Eur J Med Chem, 2014)

Experiments:
[1] = tested on: K562; test: Induction of cell cycle arrest in human K562 cells assessed as accumulation at S phase at 5 uM after 24 hrs by propidium iodide staining based flow cytometry (reference value: 44.90%); type: functional
[2] = tested on: K562; test: Induction of cell cycle arrest in human K562 cells assessed as accumulation at G2/M phase at 20 uM after 24 hrs by propidium iodide staining based flow cytometry (reference value: 18.96%); type: functional
[3] = tested on: K562; test: Induction of apoptosis in human K562 cells after 24 hrs by Annexin V-FITC/propidium iodide staining based flow cytometry; type: functional, cell-based
How it was run: (§1)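 K562 cells exposed for 24 h or 48 h to 0, 5.0, 10.0, 15.0, 20.0 or 30.0 µM; vehicle DMSO 0.5% v/v. Cells stained with FITC-Annexin V, then counterstained with PI, and analysed by FACScan flow cytometry. Quadrants: Annexin V−/PI− viable; Annexin V+/PI− early apoptotic; Annexin V+/PI+ late apoptotic/necrotic.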

[4] = tested on: K562; test: Induction of apoptosis in human K562 cells after 48 hrs by Annexin V-FITC/propidium iodide staining based flow cytometry; type: functional, cell-based; how it was run: as §1
[5] = tested on: K562; test: Induction of necrosis in human K562 cells after 48 hrs by Annexin V-FITC/propidium iodide staining based flow cytometry; type: functional, cell-based
[6] = tested on: K562; test: Induction of apoptosis in human K562 cells assessed as viable cells level at 10 uM after 24 hrs by Annexin V-FITC/propidium iodide staining based flow cytometry (reference value: 97.64%); type: functional; how it was run: as §1
[7] = tested on: K562; test: Induction of apoptosis in human K562 cells assessed as early apoptotic cells level at 10 uM after 24 hrs by Annexin V-FITC/propidium iodide staining based flow cytometry (reference value: […]); type: functional
[8] = tested on: K562; test: Induction of apoptosis in human K562 cells assessed as necrotic cells level at 15 uM after 24 hrs by Annexin V-FITC/propidium iodide staining based flow cytometry (reference value: 0.0%); type: functional; how it was run: as §1
[9] = tested on: K562; test: Induction of apoptosis in human K562 cells assessed as late apoptotic cells level at 30 uM after 24 hrs by Annexin V-FITC/propidium iodide staining based flow cytometry (reference value: 0.79%); type: functional; how it was run: as §1
[10] = tested on: K562; test: Induction of apoptosis in human K562 cells assessed as viable cells level at 10 uM after 48 hrs by Annexin V-FITC/propidium iodide staining based flow cytometry (reference value: 99.21%); type: functional; how it was run: as §1
[11] = tested on: K562; test: Induction of apoptosis in human K562 cells assessed as late apoptotic cells level at 20 uM after 48 hrs by Annexin V-FITC/propidium iodide staining based flow cytometry (reference value: 0.54%); type: functional; how it was run: as §1
[12] = tested on: K562; test: Induction of apoptosis in human K562 cells assessed as viable cells level at 30 uM after 48 hrs by Annexin V-FITC/propidium iodide staining based flow cytometry (reference value: 99.21%); type: functional; how it was run: as §1
[13] = biological target: Glycogen synthase kinase-3 beta (Homo sapiens) (UniProt P49841); test: Inhibition of GSK3beta Ser9 phosphorylation in human K562 cells at 5 to 30 uM after 24 hrs by Western blotting method; type: cell-based
[14] = tested on: MGC-803; test: Cytotoxicity against human MGC803 cells after 48 hrs by SRB assay; type: functional, cell-based; settings: MGC-803, 48 h
How it was run: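 Cells seeded at 5 × 10³ per well and allowed to attach for 12 h, then exposed to a range of drug concentrations in their own medium for 48 h. Fixed with ice-cold TCA for 1 h at 4 °C, washed, then stained with 0.4% SRB for 30 min at room temperature. IC50 is the mean of three independent experiments.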

[15] = tested on: K562; test: Induction of cell cycle arrest in human K562 cells assessed as accumulation at S phase after 24 hrs by propidium iodide staining based flow cytometry; type: functional

Sequence of Glycogen synthase kinase-3 beta (Homo sapiens) (P49841 whole entry, looked up): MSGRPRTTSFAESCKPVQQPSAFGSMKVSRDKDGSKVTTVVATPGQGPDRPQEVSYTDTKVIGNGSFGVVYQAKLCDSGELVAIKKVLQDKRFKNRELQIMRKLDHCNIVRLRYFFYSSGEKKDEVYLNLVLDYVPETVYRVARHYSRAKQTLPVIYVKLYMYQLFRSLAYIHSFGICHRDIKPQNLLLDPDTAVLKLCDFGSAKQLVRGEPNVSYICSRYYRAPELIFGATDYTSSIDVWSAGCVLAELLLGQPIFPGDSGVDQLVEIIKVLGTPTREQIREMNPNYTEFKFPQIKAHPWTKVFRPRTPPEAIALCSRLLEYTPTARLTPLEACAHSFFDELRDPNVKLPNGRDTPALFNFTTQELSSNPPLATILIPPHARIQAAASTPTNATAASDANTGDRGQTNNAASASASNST

Question: COc1ccc(N2C(=O)/C(=C3/C(=O)Nc4ccccc43)c3ccccc32)cc1 was tested. Which Activity [1] did it give?
Answer: Its Activity is 46.03%.

Question: What about the Activity [2] of the same compound?
Answer: The Activity was 11.65%.

Question: And the Activity [3]?
Answer: The Activity was “Dose-dependent effect”.

Question: What about the Activity [4] of the same compound?
Answer: Its Activity is “Dose-dependent effect”.

Question: What about the Activity [5] of the same compound?
Answer: Its Activity is “Dose-dependent effect”.

Question: What about the Activity [6] of the same compound?
Answer: Its Activity is 93.14%.

Question: And the Activity [7]?
Answer: Its Activity is 4.4%.

Question: What about the Activity [8] of the same compound?
Answer: The Activity was 0.01%.

Question: And the Activity [9]?
Answer: Its Activity is 20.02%.

Question: And the Activity [10]?
Answer: Its Activity is 96.91%.

Question: What about the Activity [11] of the same compound?
Answer: Its Activity is 11.56%.

Question: And the Activity [12]?
Answer: Its Activity is 62.69%.

Question: What about the inhibition [13] of the same compound?
Answer: The inhibition was “Dose-dependent effect”.

Question: What about the IC50 [14] of the same compound?
Answer: Its IC50 is 122 µM.

Question: And the Activity [15]?
Answer: Its Activity is “Dose-dependent effect”.
